Where two headings read alike, the source gives them in different places.
Assays:
[1] = fractional difference of race, relative to Chinese model; cited from earlier work
[2] = cited from earlier work
[3] = humans, cited from earlier work
[4] = cited from earlier work; remark: listed apart in the source
[5] = Reported food effect study in Caucasian population; format: in vivo, healthy Caucasian subjects; settings: average of the 40 mg and 120 mg group, observed data of ref 22
[6] = design: species or system healthy Caucasian subjects; settings: Caucasian
In short: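 Monte Carlo simulation from the final Chinese-population model, with CL/F raised and relative bioavailability lowered per earlier published race covariate estimates. The 24 simulated Caucasian subjects had demographics matching a reported food-effect study.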

[7] = Population pharmacokinetic analysis; format: in vivo, healthy Chinese adult volunteers
In short: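 Pooled plasma data from 128 subjects were fitted by SAEM with a two-compartment model: first-order elimination, two deposit absorption compartments, lag times. Parameters were log-normal with exponential IIV, and proportional, additive and combined residual errors were tested. Stepwise covariate search used p<0.05 forward and p<0.01 backward. Sex, age, WT and BMI were tested on CL/F and volume. Food (0 fasted, 1 fed) was tested on absorption parameters. Evaluation used AIC, OFV, GOF, VPC (1000 simulations) and NPDE.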

[8] = format: in vivo, healthy Chinese adult volunteers; settings: for subjects whose concentration-time curves displayed multiple peaks: fasting state
In short: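 Two open-label BE studies in healthy Chinese adults, each giving one reference tablet dose (20 mg or 80 mg) with 240 mL water. Subjects either fasted ≥10 h pre-dose or ate a high-fat, high-calorie meal (800–1000 kcal) within 30 min of dosing. Blood was drawn from 30 min pre-dose to 48 h post-dose. Plasma was separated at 3000 rpm, stored at −70 °C, and assayed by LC-MS/MS. Cmax, tmax and AUCs came from non-compartmental analysis.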

[9] = cited from earlier work; remark: listed apart in the source
[10] = fasted, average of the 40 mg and 120 mg group

Cc1nc(-c2ccc(OCC(C)C)c(C#N)c2)sc1C(=O)O [febuxostat, 2-[3-cyano-4-(2-methylpropoxy)phenyl]-4-methylthiazole-5-carboxylic acid]
decrease of bioavailability applied for Caucasian subjects [1]: 46% | CL/F estimate for healthy Australian subjects [2]: 6.91 L/h | extent of metabolism by glucuronidation [3]: up to 40% | time to reach maximum plasma concentrations (Cmax) ([3]; oral administration, fasting condition): 0.5 ~ 1.5 h | CL/F reported by Rekić et al. [4]: 14.58 L/h | fed/fasted ratio of observed mean AUC [5]: 0.83 | fed/fasted ratio of observed mean Cmax [5]: 0.60 | fed/fasted ratio of observed mean Tmax [5]: 1.87 | predicted fed/fasted ratio of AUC ([6]; simulated): 1.02 | predicted fed/fasted ratio of Cmax ([6]; simulated): 0.68 | predicted fed/fasted ratio of Tmax ([6]; simulated): 1.53 | ratio of mean predicted and observed AUC [6, 10]: 0.92 | ratio of mean predicted and observed Cmax [6, 10]: 0.81 | ratio of mean predicted and observed Tmax [6, 10]: 1.41 | ratio (predicted/observed) of AUC ([6]; fed state): 1.13 | ratio (predicted/observed) of Cmax ([6]; fed state): 0.92 | ratio (predicted/observed) of Tmax ([6]; fed state): 1.13 | estimated CL/F for healthy Chinese subjects ([7]; PopPK final model): 6.14 L/h | CL/F, final model estimate (RSE%) ([7]; apparent clearance): 6.14 (2.26) L∙h^−1 | Vc/F, final model estimate (RSE%) ([7]; apparent distribution volume of central compartment): 10.38 (2.07) L | Vp/F, final model estimate (RSE%) ([7]; apparent distribution volume of peripheral compartment): 10.22 (3.21) L | WT_Vc/F, final model estimate (RSE%) ([7]; covariate coefficient of body weight on Vc/F): 0.58 (27.9) | WT_Vp/F, final model estimate (RSE%) ([7]; covariate coefficient of body weight on Vp/F): 1.15 (22.5) | Food_Tlag1, final model estimate (RSE%) ([7]; covariate coefficient of fed state on Tlag1): 0.73 (18.2) | Food_ka1, final model estimate (RSE%) ([7]; covariate coefficient of fed state on ka1): −2.04 (8) | Food_ka2, final model estimate (RSE%) ([7]; covariate coefficient of fed state on ka2): −1.08 (19.9) | reduction of ka1 by food ([7]; fed vs fasted, final model): 87% | reduction of ka2 by food ([7]; fed vs fasted, final model): 66% | ka1, final model estimate (RSE%) ([7]; first-order absorption rate constant of first depot, fasted state): 4.02 (11.4) h^−1 | ka2, final model estimate (RSE%) ([7]; first-order absorption rate constant of second depot, fasted state): 4.34 (15.6) h^−1 | F1, final model estimate (RSE%) ([7]; fraction of absorbed febuxostat from first depot): 0.51 (3.7) | Q/F, final model estimate (RSE%) ([7]; in vivo): 1.93 (4.25) L∙h^−1 | Tlag1, final model estimate (RSE%) ([7]; lag time of first depot, fasted state): 0.22 (8.93) h | Tlag2, final model estimate (RSE%) ([7]; lag time of second depot): 0.92 (7.63) h | Cmax (mean ± SD) ([8]; 20 mg single oral dose, fasting (n=36), plasma): 1091 ± 301.0 ng/mL | subjects whose concentration-time curves displayed multiple peaks ([8]; 20 mg, may be overestimated): approximately 75.0% | Tmax (median, range) ([8]; 80 mg single oral dose, fed (n=30), plasma): 1.75 (0.75, 4.00) h | subjects whose concentration-time curves displayed multiple peaks ([8]; 80 mg, may be overestimated): ~80.6% | curves showing multiple peaks ([8]; fed study, may be overestimated): about 40% | Tmax ([8]; human, plasma, po, 20 mg): 1.25 h | solubility in methanol ([9]; methanol): slightly soluble | solubility in water ([9]; water): practically insoluble

— paper PMC11348603 (BMC Pharmacology & Toxicology, 2024)
